The values below come from ChEMBL document CHEMBL2321661, “Synthesis and biological evaluation of 5-nitropyrimidine analogs with azabicyclic substituents as GPR119 agonists” (Bioorg Med Chem Lett, 2013).

The target in assay [1] is T1, Glucose-dependent insulinotropic receptor (Homo sapiens) (UniProt Q8TDV5).
T1 sequence (whole entry): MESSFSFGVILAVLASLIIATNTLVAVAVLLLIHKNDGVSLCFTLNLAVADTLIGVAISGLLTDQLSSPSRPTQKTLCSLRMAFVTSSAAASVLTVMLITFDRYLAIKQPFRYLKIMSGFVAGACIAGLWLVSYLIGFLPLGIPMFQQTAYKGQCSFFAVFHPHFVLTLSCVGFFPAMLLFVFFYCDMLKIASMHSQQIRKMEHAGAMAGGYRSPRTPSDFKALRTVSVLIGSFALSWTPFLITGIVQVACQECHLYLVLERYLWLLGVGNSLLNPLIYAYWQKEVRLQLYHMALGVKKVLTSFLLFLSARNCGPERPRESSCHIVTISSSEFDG
Kind of assay: Agonist activity at human GPR119 transfected in HEK293 cells assessed as cAMP stimulation relative to maximal effect of oleylethanolamine. It is filed as functional, cell-based. An outline of the steps: (§1)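 HEK293 cells seeded at 4 × 10³ cells/well and grown 24 h, then transiently transfected with a human GPR119 expression plasmid by lipofection. After 24 h, compounds were applied in KRBH buffer with 0.1% BSA and IBMX for 60 min at 37 °C. Cells were lysed 10 min at room temperature (phosphate/KF/Triton, pH 7.0), and cAMP was read by HTRF.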

Assay [2] addresses T2, Glucose-dependent insulinotropic receptor (Homo sapiens, UniProt Q8TDV5).
T2 sequence (Q8TDV5 whole entry): T1 sequence (whole entry)
Description: Agonist activity at human GPR119 transfected in HEK293 cells assessed as concentration for 50 % cAMP stimulation of oleylethanolamine. It is filed as functional, cell-based. An outline of the steps: as §1

The term Emax denotes the maximal effect, on the per cent scale that the assay sets. What is called EC50 is the concentration giving half of the maximal effect.

Regarding `CC(C)(C)OC(=O)N1[C@@H]2CC[C@H]1C[C@H](Nc1ncnc(Nc3ccc(S(C)(=O)=O)cc3)c1[N+](=O)[O-])C2`, the maximal response (Emax) in assay [1] worked out at 139%. Further, the 50% effective concentration (EC50) in assay [2] turned out to be 11.5 nM.
Consider `CC(C)(C)OC(=O)N1[C@@H]2CC[C@H]1C[C@@H](Oc1ncnc(Nc3ccc(S(C)(=O)=O)cc3F)c1[N+](=O)[O-])C2` (stereo in doubt; 12) [listing 1 of 2 here], for which the Emax in assay [1] amounted to 116%.
`CC(C)(C)OC(=O)N1[C@@H]2CC[C@H]1C[C@H](Nc1ncnc(Nc3ccc(S(C)(=O)=O)cc3F)c1[N+](=O)[O-])C2`: the Emax in assay [1] came out at 99%. In addition, the EC50 in assay [2] came out at 1.5 nM.
For `CC(C)(C)OC(=O)N1[C@@H]2CC[C@H]1C[C@@H](Oc1ncnc(Nc3ccc(S(C)(=O)=O)cc3)c1[N+](=O)[O-])C2` (stereo in doubt; 13) [listing 1 of 2 here], the half-maximal effective concentration (EC50) in assay [2] amounted to 14.5 nM.
As to `CC(C)(C)OC(=O)N1[C@@H]2CC[C@H]1C[C@@H](CNc1ncnc(Nc3ccc(S(C)(=O)=O)cc3F)c1[N+](=O)[O-])C2`, in assay [1], the Emax came out at 53%. For the same compound, the EC50 in assay [2] is 6.7 nM.
In the case of `CC(C)(C)OC(=O)N1[C@@H]2CC[C@H]1C[C@@H](Oc1ncnc(Nc3ccc(S(C)(=O)=O)cc3)c1[N+](=O)[O-])C2` (stereo in doubt; 11) [listing 1 of 2 here], in assay [2], the EC50 came out at 4.9 nM.
With `CC(C)(C)OC(=O)N1[C@@H]2CC[C@H]1C[C@@H](CNc1ncnc(Nc3ccc(S(C)(=O)=O)cc3)c1[N+](=O)[O-])C2`, in assay [1], the maximal response (Emax) was determined as 41%. For the same compound, the EC50 in assay [2] was over 10000 nM.
With `CC(C)(C)OC(=O)N1[C@@H]2CC[C@H]1C[C@@H](Oc1ncnc(Nc3ccc(S(C)(=O)=O)cc3)c1[N+](=O)[O-])C2` (stereo in doubt; 13) [listing 2 of 2 here], in assay [1], the Emax was 69%.
Take `CCCCCCCC/C=C\CCCCCCCC(=O)NCCO`: in assay [1], the Emax was found to be 100%.
On the same count and under the same terms, to `CC(C)(C)OC(=O)N1[C@@H]2CC[C@H]1C[C@@H](Oc1ncnc(Nc3ccc(S(C)(=O)=O)cc3)c1[N+](=O)[O-])C2` (stereo in doubt; 11) [listing 2 of 2 here] belongs 99%.
`CC(C)(C)OC(=O)N1[C@@H]2CC[C@H]1C[C@@H](Oc1ncnc(Nc3ccc(S(C)(=O)=O)cc3F)c1[N+](=O)[O-])C2` (stereo in doubt; 14) [listing 1 of 2 here]: the EC50 in assay [2] came to 1.4 nM.
As to `CC(C)(C)OC(=O)N1[C@@H]2CC[C@H]1C[C@@H](Oc1ncnc(Nc3ccc(S(C)(=O)=O)cc3F)c1[N+](=O)[O-])C2` (stereo in doubt; 12) [listing 2 of 2 here], the EC50 in assay [2] was 1.5 nM.
Take `CC(C)(C)OC(=O)N1[C@@H]2CC[C@H]1C[C@@H](Oc1ncnc(Nc3ccc(S(C)(=O)=O)cc3F)c1[N+](=O)[O-])C2` (stereo in doubt; 14) [listing 2 of 2 here]: in assay [1], the Emax came out at 65%.
